Reference: ChEMBL document CHEMBL1124459, “Activity of aromatic substituted phenylpiperazines lacking affinity for dopamine binding sites in a preclinical test of antipsychotic efficacy” (J Med Chem, 1989)

How the values were obtained:
[1] = biological target: Serotonin 2 (5-HT2) receptor (Rattus norvegicus, UniProt P30994+P08909+P14842); test: Binding affinity in radioreceptor binding assay by using [3H]5-HT radioligand against 5-hydroxytryptamine 2 receptor; assay type: protein assay
[2] = biological target: T1, Adrenergic receptor alpha-1 (Rattus norvegicus, UniProt P15823+P23944+P43140); test: Binding affinity against rat Alpha-1 adrenergic receptor.; assay type: protein assay
T1 sequence (P15823 whole entry): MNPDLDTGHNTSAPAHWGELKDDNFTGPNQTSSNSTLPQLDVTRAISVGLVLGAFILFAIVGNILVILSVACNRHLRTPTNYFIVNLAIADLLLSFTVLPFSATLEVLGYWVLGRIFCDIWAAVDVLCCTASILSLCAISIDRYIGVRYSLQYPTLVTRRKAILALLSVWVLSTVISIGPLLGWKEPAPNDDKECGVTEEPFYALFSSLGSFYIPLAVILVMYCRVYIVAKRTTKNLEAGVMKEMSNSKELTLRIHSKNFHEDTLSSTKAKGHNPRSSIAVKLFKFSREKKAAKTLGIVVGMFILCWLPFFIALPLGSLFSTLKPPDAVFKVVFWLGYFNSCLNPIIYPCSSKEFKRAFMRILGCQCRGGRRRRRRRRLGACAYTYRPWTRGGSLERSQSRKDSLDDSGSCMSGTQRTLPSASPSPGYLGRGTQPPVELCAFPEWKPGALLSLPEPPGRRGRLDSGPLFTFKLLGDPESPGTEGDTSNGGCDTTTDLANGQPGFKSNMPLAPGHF
T1 sequence (P23944 whole entry): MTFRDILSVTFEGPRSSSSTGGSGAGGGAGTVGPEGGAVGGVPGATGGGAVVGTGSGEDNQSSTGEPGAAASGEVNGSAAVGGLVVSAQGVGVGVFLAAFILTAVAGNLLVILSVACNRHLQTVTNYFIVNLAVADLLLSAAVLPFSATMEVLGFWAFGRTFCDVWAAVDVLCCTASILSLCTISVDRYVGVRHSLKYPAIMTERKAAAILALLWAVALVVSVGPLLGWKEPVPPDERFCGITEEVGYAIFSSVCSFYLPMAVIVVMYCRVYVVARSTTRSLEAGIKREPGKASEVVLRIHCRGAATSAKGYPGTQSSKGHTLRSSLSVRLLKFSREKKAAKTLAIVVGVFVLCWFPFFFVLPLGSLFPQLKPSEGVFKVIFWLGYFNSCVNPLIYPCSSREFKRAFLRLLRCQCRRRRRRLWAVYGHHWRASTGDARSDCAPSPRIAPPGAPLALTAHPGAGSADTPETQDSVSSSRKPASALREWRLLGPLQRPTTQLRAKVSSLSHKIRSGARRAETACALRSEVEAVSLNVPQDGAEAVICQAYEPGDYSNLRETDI
T1 sequence (P43140 whole entry): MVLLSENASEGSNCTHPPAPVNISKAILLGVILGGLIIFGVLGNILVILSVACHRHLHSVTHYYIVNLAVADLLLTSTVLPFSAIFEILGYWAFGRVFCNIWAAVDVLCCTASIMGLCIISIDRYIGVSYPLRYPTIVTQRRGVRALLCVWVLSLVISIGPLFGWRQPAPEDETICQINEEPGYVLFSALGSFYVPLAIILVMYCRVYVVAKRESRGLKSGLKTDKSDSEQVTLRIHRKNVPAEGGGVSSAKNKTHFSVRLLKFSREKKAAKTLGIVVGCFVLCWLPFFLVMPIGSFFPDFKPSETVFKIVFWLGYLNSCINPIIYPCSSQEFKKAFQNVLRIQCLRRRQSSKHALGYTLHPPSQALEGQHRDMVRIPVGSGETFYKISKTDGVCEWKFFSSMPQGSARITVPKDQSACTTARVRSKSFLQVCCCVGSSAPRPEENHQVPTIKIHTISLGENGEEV

[3] = biological target: T2, D(2) dopamine receptor (Rattus norvegicus, UniProt P61169); test: Binding affinity against rat Dopamine receptor D2.
T2 sequence (P61169 whole entry): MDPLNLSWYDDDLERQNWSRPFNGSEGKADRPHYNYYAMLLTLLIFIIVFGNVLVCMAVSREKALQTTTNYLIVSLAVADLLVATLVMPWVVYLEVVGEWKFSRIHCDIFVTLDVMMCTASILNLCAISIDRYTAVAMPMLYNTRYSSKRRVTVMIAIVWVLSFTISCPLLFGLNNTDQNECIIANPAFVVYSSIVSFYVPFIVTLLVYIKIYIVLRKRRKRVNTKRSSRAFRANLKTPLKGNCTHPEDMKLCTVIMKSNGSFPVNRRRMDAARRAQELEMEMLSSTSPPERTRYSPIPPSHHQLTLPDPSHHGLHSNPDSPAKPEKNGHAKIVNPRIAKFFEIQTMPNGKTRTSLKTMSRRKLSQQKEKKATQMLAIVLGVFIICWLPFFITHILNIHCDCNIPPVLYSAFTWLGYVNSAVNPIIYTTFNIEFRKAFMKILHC

[4] = biological target: T3, 5-hydroxytryptamine receptor 1B (Rattus norvegicus, UniProt P28564); test: Binding affinity determined in radioreceptor binding assay by using [3H]5-HT radioligand against 5-hydroxytryptamine 1B receptor
T3 sequence (P28564 whole entry): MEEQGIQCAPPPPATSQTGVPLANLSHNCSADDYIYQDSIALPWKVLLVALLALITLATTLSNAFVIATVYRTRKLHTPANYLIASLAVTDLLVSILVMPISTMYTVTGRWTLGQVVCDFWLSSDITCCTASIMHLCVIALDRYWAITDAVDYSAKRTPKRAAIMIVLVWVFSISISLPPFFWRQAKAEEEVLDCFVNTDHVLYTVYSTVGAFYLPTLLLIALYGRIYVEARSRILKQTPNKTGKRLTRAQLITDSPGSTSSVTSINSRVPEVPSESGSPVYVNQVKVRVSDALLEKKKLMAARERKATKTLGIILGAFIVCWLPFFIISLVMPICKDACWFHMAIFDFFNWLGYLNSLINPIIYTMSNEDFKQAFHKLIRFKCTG
Summary of the method: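 Rat cortical tissue labelled with [3H]serotonin. The incubation medium included 8-OH-DPAT at 100 nM final. Run in duplicate, with one to five concentration–response curves per compound.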

[5] = tested on: Rattus norvegicus; test: Effective dose in blocking conditioned avoidance responding (CAR) in the rat when administered intraperitoneally; assay type: functional; settings: ip
Summary of the method: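 Rats trained on a discrete-trial single-lever conditioned avoidance task, dosed ip and tested at the time of peak effect. Each dose was given to 6–12 rats. CAR reduction and loss of escape responding were recorded.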

[6] = biological target: Serotonin 1 (5-HT1) receptor (Rattus norvegicus, UniProt P28564+P30940+P19327+P28565); test: Binding affinity in radioreceptor binding assay by using [3H]5-HT radioligand against 5-hydroxytryptamine 1 receptor; assay type: protein assay
[7] = biological target: T4, 5-hydroxytryptamine receptor 1A (Rattus norvegicus, UniProt P19327)
T4 sequence (P19327 whole entry): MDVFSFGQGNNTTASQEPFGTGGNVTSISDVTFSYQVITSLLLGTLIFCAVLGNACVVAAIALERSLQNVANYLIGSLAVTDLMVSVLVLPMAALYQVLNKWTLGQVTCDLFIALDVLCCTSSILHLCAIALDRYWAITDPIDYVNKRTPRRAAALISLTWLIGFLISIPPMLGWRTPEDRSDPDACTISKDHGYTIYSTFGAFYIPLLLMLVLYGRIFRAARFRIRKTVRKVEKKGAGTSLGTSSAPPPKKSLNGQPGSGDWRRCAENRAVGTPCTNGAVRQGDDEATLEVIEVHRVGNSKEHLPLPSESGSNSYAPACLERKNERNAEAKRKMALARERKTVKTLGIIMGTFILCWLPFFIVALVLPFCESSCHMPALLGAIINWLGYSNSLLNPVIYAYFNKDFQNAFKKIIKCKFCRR

[8] = biological target: T5, D(1A) dopamine receptor (Rattus norvegicus, UniProt P18901); test: Binding affinity at rat Dopamine receptor D1 by [3H]SCH-23390 displacement.
T5 sequence (P18901 whole entry): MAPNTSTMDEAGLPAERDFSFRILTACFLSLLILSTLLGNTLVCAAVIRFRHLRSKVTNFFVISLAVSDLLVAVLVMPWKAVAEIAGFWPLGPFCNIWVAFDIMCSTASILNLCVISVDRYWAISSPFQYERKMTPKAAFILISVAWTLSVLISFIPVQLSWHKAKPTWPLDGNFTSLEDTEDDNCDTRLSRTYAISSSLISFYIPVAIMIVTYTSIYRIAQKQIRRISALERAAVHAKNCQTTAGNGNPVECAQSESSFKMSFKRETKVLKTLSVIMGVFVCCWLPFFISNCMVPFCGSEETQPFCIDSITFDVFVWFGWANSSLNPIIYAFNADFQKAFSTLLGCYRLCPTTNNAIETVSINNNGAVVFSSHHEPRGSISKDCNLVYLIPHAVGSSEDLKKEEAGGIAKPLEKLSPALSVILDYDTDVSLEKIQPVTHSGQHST
Summary of the method: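 Rat striatal tissue suspended in 20 mM NaHepes without sucrose, at 250 volumes of the tissue weight. Labelled with [3H]SCH-23390 added as a 3 nM solution. Nonspecific binding set with unlabelled SCH-23390 added as a 30 μM solution. Incubated 20 min. Run in duplicate, with one to five concentration–response curves per compound.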

[9] = biological target: T3, 5-hydroxytryptamine receptor 1B; test: Binding affinity in radioreceptor binding assay by using [3H]5-HT radioligand against 5-hydroxytryptamine 1B receptor
Summary of the method: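 Rat cortical membranes; [3H]serotonin as ligand, as in the 5-HT-1 assay, with 8-OH-DPAT added at 100 nM final to the incubation medium; assays run in duplicate; one to five concentration-response curves per compound.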

[10] = biological target: T5, D(1A) dopamine receptor; test: Binding affinity in radioreceptor binding assay by using [3H]5-HT radioligand against Dopamine receptor D1
[11] = biological target: T4, 5-hydroxytryptamine receptor 1A; test: Binding affinity in radioreceptor binding assay by using [3H]5-HT radioligand against 5-hydroxytryptamine 1A receptor
[12] = species: Rattus norvegicus; test: The percent loss of escape responding was determined for the estimated effective dose 50 values for CAR block; assay type: functional
[13] = biological target: T2, D(2) dopamine receptor; test: Binding affinity in radioreceptor binding assay by using [3H]5-HT radioligand against Dopamine receptor D2

Row | SMILES | Ki [1] | Ki [2] | Ki [3] | Ki [4] | ED50 [5] | Ki [6] | Ki [7] | Ki [8] | Ki [9] | Ki [10] | Ki [11] | Loss [12] | Ki [13]
1 | Oc1ccccc1N1CCNCC1 | > 1000 nM | 516 nM | > 1000 nM | 74.2 nM | 26.2 mg/kg | 117 nM | 35.3 nM | > 1000 nM |  |  |  |  | 
2 | FC(F)(F)c1cccc(N2CCNCC2)c1 | 31.1 nM | 337 nM |  |  | 2.6 mg/kg |  |  |  | 2.25 nM | > 1000 nM | 80.6 nM | 0.6% | 530 nM
